This is an account of results in paper PMC9055277 (RSC Advances, 2020).

Series [1] has as its system Salmonella typhimurium TA100. In words: Salmonella/microsome test. In kind it is cell-based.
The subject of series [2] is Salmonella typhimurium TA98. Nature of the series: Salmonella/microsome test. The format is cell-based.
For a further series, the system named is fish sperm DNA (FS-DNA). In words: UV-Vis absorption titration of ligands with FS-DNA. In kind it is binding. The following applies: on addition of FS-DNA; band 335 nm (1S3), 345 nm (2S3). The method in brief:
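FS-DNA stock was in Tris–HCl pH 7.4 (A260/A280 > 1.8). Test compound (10 μM, diluted from water stock in Tris–HCl) was titrated with FS-DNA (0–20 μM). Tubes were shaken and incubated 15 min, then scanned 200–800 nm in triplicate. The spectrum of DNA alone was subtracted. Kb came from the Benesi–Hildebrand plot of [DNA]/(εa − εf) vs [DNA] as slope/intercept.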

Another series has as its system FS-DNA bound to EtBr. In words: Fluorescence quenching of EtBr–FS-DNA system. The format is binding, fish. The following applies: EtBr–FS-DNA (DNA : EtBr 10 : 1), ligand 0–70 μM, Stern–Volmer equation. The method in brief:
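FS-DNA stock in Tris–HCl pH 7.4, kept at 4 °C for up to 72 h, with purity checked by A260/A280 > 1.8. EtBr stock (3.0 × 10⁻³ mol L⁻¹, ethanol) was made fresh. DNA and EtBr were premixed 15 min at 25 °C. Ligand was diluted from water stock in Tris–HCl, added, and incubated 15 min. Slits were 5/10 nm. KSV is the slope of I₀/I vs [Q].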

Where [3] appears, read: TA100, absence of metabolic activation system (−S9).
Setting [4] is: TA100, presence of metabolic activation system (+S9).
Where [5] appears, read: TA98, absence of metabolic activation system (−S9).
[6] abbreviates: TA98, presence of metabolic activation system (+S9), 2S3: at 0.40, 0.20 and 0.10 mg per plate.
The mark [7] stands for this setting: −S9, control set of the 2S3 experiment (concentration cell empty).

Each structure is given as a SMILES string.

With `NC(=O)COc1cc(OCC(N)=O)c2c(=O)c(OCC(N)=O)c(-c3ccc(OCC(N)=O)c(OCC(N)=O)c3)oc2c1` [1S3, 2,2′,2′′-((2-(3,4-bis(2-amino-2-oxoethoxy)phenyl)-4-oxo-4H-chromene-3,5,7-triyl)tris(oxy))triacetamide], the “revertant colonies TA100 +S9” value was found to be 47.00 ± 7.16 a3b3 in series [1] (0.02 mg per plate); 48.80 ± 12.85 a2b3 in series [1] (0.05 mg per plate); 62.00 ± 4.95 a3b3 in series [1] (0.10 mg per plate); 47.00 ± 6.73 a3b3 in series [1] (0.20 mg per plate); 82.20 ± 5.37 a3b3 in series [1] (0.40 mg per plate). The “revertant colonies TA100 −S9” value was determined as 112.40 ± 3.28 a3b3 in series [1] (0.02 mg per plate); 94.00 ± 8.43 a3b3 in series [1] (0.05 mg per plate); 85.00 ± 7.17 a3b3 in series [1] (0.10 mg per plate); 80.20 ± 10.65 a2b3 in series [1] (0.20 mg per plate); 88.80 ± 14.07 a2b3 in series [1] (0.40 mg per plate). The “effect on number of revertant colonies (mutagenicity), in words” value in series [1] (setting [3]), in series [1] (setting [4]), in series [2] (setting [5]) and in series [2] (setting [6]) was “did not cause any detectable increase” throughout. Also, the “revertant colonies TA98 +S9” value in series [2] (0.02 mg per plate) turned out to be 9.00 ± 0.44 a3b3; in series [2] (0.05 mg per plate), 7.80 ± 1.11 a2b3; in series [2] (0.10 mg per plate) it was 14.00 ± 2.60 b3; in series [2] (0.20 mg per plate), 11.20 ± 2.97 b3; in series [2] (0.40 mg per plate) it was 7.20 ± 1.68 a1b3. The “revertant colonies TA98 −S9” value in series [2] (0.02 mg per plate) is reported as 12.00 ± 1.41 a1b3; in series [2] (0.05 mg per plate) it was 14.40 ± 2.20 b3; in series [2] (0.10 mg per plate) it was 12.20 ± 0.66 a2b3; in series [2] (0.20 mg per plate) it was 13.20 ± 1.01 a1b3; in series [2] (0.40 mg per plate), 11.60 ± 1.63 a1b3. The Hypochromism in the series on fish sperm DNA (FS-DNA) was 22.54%. For the same molecule, in the series on FS-DNA bound to EtBr, the “quenching constant KSV” value came out at 18300 M⁻¹.
Consider `NC(=O)COc1ccc(-c2cc(=O)c3c(OCC(N)=O)cc(OCC(N)=O)cc3o2)cc1` [2S3, 2,2′-((2-(4-(2-Amino-2-oxoethoxy)phenyl)-4-oxo-4H-chromene-5,7-diyl)bis(oxy))diacetamide], for which the “revertant colonies TA100 +S9” value in series [1] (0.02 mg per plate) was found to be 187.40 ± 18.93 a1b3; in series [1] (0.05 mg per plate), 190.80 ± 11.16 a2b3; in series [1] (0.10 mg per plate), 196.60 ± 15.75 a2b3; in series [1] (0.20 mg per plate) it was 183.60 ± 9.35 a2b3; in series [1] (0.40 mg per plate) it was 210.40 ± 2.31 a3b3. Also, the “revertant colonies TA100 −S9” value in series [1] (0.02 mg per plate) was found to be 182.40 ± 9.15 a2b3; in series [1] (0.05 mg per plate), 195.40 ± 6.96 a3b3; in series [1] (0.10 mg per plate), 185.60 ± 7.20 a2b3; in series [1] (0.20 mg per plate), 200.00 ± 8.44 a2b3; in series [1] (0.40 mg per plate), 171.40 ± 8.55 a1b3. Further, the “effect on number of revertant colonies (mutagenicity), in words” value is recorded as “significantly increased” in series [1] (setting [3]), “significantly increased” in series [1] (setting [4]), “did not cause an increase” in series [2] (setting [5]) and “statistically significant increase” in series [2] (setting [6]). The “revertant colonies TA98 +S9” value worked out at 15.60 ± 2.52 b3 in series [2] (0.02 mg per plate); 18.40 ± 1.74 b3 in series [2] (0.05 mg per plate); 25.40 ± 1.83 a2b3 in series [2] (0.10 mg per plate); 22.00 ± 1.37 a2b3 in series [2] (0.20 mg per plate); 24.60 ± 2.11 a2b3 in series [2] (0.40 mg per plate). Also, the “revertant colonies TA98 −S9” value in series [2] (0.02 mg per plate) was found to be 17.00 ± 1.00 b3; in series [2] (0.05 mg per plate) it was 17.40 ± 1.12 b3; in series [2] (0.10 mg per plate), 20.00 ± 2.25 b3; in series [2] (0.20 mg per plate), 16.60 ± 1.80 b3; in series [2] (0.40 mg per plate), 19.20 ± 2.08 b3. This molecule also returned a Hypochromism with fish sperm DNA (FS-DNA) of 20.91%. The “quenching constant KSV” value in the series on FS-DNA bound to EtBr turned out to be 19600 M⁻¹.
With `Nc1ccc([N+](=O)[O-])cc1N` [NPD, 4-nitro-o-phenylenediamine, reference compound], the “revertant colonies TA98 −S9, positive control” value in series [2] (200 μg mL^−1, −S9, control set of the 1S3 experiment) is on record as 4260 ± 291.75; in series [2] (setting [7]), 3808.40 ± 221.78.
For the molecule `[N-]=[N+]=[N-].[Na+]` [SA, sodium azide, reference compound], the “revertant colonies TA100 −S9, positive control” value in series [1] (1 μg mL^−1, −S9, control set of the 1S3 experiment) is reported as 1497.2 ± 230.28; in series [1] (setting [7]), 1506.40 ± 114.82.
